M1 ag parental = counter-screen for M1 agonists: effect in parental CHO-K1 cells | Fluo-8 calcium fluorescence; scaled to maximal ATP response, vehicle zero | activation, % at 3 µM | 360,000 compounds, 0.48% hits | AID 602248, 2012; in the data active means activation above about 15%;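 further: untransfected CHO-K1 host cells lacking M1 receptor as counterscreen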
CHO-K1 Ca antag = M1 antagonist counterscreen hit in parental CHO-K1 cells; ATP-induced calcium, Fluo-8 fluorescence; inhibition, % at 3 µM; 360,000 compounds, 0.6% hits;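 active means inhibition above a per-plate cutoff, the plate's mean sample inhibition plus 3 SD, cut at about 24% in these data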
CHO-K1 Ca PAM = nonselective calcium activators in parental CHO-K1 cells, primary screen, counter-screen for M1 PAM project, cell-based, Fluo-8 calcium fluorescence, full deck, 1536-well; AID 602247, 2012; activation, % at 3 µM; 360,000 compounds, 0.02% hits; ATP EC20; 0% at ATP EC20, 100% at ATP max;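 active means activation above the run cutoff, the mean activation of all test compounds plus 3 SD, cut at about 40% in these data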;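 further: peak over basal fluorescence ratio in a 140 s read after ATP addition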
M5 ag = human M5 muscarinic receptor agonists, primary screen, CHO-K1 cells, Fluo-8 calcium fluorescence; 360,000 compounds, 0.19% hits; CHO-K1 hM5 cells; 0% DMSO wells, 100% maximal acetylcholine response; activation, % at 3 µM; Muscarinic acetylcholine receptor M5 (Homo sapiens), P08912;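 active means activation above the run's mean over test compounds plus 3 SD, cut at about 23% in these data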;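 further: signal is peak over basal fluorescence ratio across the kinetic read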
Target sequence (P08912 whole entry, looked up): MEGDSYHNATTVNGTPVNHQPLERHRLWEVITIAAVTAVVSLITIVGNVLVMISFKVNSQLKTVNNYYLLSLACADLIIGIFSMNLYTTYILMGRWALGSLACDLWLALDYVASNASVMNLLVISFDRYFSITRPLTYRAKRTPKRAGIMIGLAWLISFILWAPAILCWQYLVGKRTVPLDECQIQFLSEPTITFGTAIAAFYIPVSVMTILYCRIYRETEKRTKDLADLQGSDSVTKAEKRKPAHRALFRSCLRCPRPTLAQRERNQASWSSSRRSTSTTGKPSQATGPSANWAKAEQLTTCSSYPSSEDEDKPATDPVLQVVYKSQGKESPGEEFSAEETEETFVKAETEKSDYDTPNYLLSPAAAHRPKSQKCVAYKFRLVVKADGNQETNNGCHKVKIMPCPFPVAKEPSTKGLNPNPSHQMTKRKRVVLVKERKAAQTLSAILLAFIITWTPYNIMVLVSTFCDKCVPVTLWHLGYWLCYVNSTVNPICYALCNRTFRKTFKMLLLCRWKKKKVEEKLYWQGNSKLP
CHRM5 PAM = human M5 muscarinic receptor positive allosteric modulators, primary screen, CHO-K1 cells, Fluo-8 calcium fluorescence; Muscarinic acetylcholine receptor M5 (Homo sapiens), P08912; CHO-K1 hM5, ACh EC20 PAM; 0% = ACh EC20, 100% = ACh EC100; activation, % at 3 µM; 360,000 compounds, 0.3% hits; AID 624038, 2012;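 active means activation above the run cutoff, the mean activation of all test compounds plus 3 SD, cut at about 18% in these data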
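system = human M5 receptor in CHO-K1 cells | reagent = EC20 acetylcholine as agonist stimulus | compound dosing = single-point, 3 µM nominal | incubation = Fluo-8 loading 80 min at 37 °C plus 30 min room temperature | detection = Fluo-8 calcium dye fluorescence, kinetic read | benchmarks = low control EC20 acetylcholine (0%), high control EC100 acetylcholine (100%)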
M5 antag = human M5 muscarinic receptor antagonists, primary screen, CHO cells, Fluo-8 calcium fluorescence. Muscarinic acetylcholine receptor M5 (Homo sapiens), P08912. CHO-hM5 cells, ACh EC80. inhibition, % at 3 µM. 360,000 compounds, 0.59% hits;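 active means inhibition above a per-plate cutoff, the mean of that plate's test compounds plus 3 SD, cut at about 27% in these data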
A number is an active result. Most compounds without a hit are left out; they make up all but 1.7% or so of the library.

What do the screens show for `COc1ccc(N(CC(=O)NCCC(C)C)C(=O)c2snc(C(=O)NC3CCCCC3)c2N)c(OC)c1`?
M1 ag parental: inactive; CHO-K1 Ca antag: inactive; CHO-K1 Ca PAM: inactive; M5 ag: inactive; CHRM5 PAM: inactive; M5 antag: inactive

How did Cc1cccc(C)c1N(CC(=O)Nc1cccc(N(C)S(C)(=O)=O)c1)S(C)(=O)=O do in these assays?
M1 ag parental: inactive; CHO-K1 Ca antag: inactive; CHO-K1 Ca PAM: inactive; M5 ag: inactive; CHRM5 PAM: inactive; M5 antag: inactive

What do the screens show for `COCCNC(=O)CSc1nc(N)c(NC(=O)c2ccccc2F)c(=O)[nH]1`?
M1 ag parental: inactive; CHO-K1 Ca antag: 24; CHO-K1 Ca PAM: inactive; M5 ag: inactive; CHRM5 PAM: inactive; M5 antag: inactive

Results for CCCCNc1c(-c2cccc(-c3ccc(OC)cc3)c2)nc2cc(C)ccn12 ?
M1 ag parental: inactive; CHO-K1 Ca antag: inactive; CHO-K1 Ca PAM: inactive; M5 ag: inactive; CHRM5 PAM: inactive; M5 antag: 27.8

What do the screens show for `COCCOc1nc2ccccc2nc1C`?
M1 ag parental: inactive; CHO-K1 Ca antag: inactive; CHO-K1 Ca PAM: inactive; M5 ag: inactive; CHRM5 PAM: 29.8; M5 antag: inactive

Results for COc1ccccc1NC(=O)CSc1nncn1N ?
M1 ag parental: inactive; CHO-K1 Ca antag: inactive; CHO-K1 Ca PAM: inactive; M5 ag: inactive; CHRM5 PAM: 19; M5 antag: inactive

What do the screens show for `O=C(NCc1ccncc1)Nc1cccc(Cl)c1`?
M1 ag parental: inactive; CHO-K1 Ca antag: inactive; CHO-K1 Ca PAM: inactive; M5 ag: inactive; CHRM5 PAM: inactive; M5 antag: inactive

Results for OCCN1CCN(CC(O)COc2ccc(C34CC5CC(CC(C5)C3)C4)cc2)CC1 (stereo unspecified) ?
M1 ag parental: inactive; CHO-K1 Ca antag: inactive; CHO-K1 Ca PAM: inactive; M5 ag: inactive; CHRM5 PAM: inactive; M5 antag: inactive

What do the screens show for `CCCCc1c(CCC)c(=N)c2ccccc2n1C`?
M1 ag parental: inactive; CHO-K1 Ca antag: inactive; CHO-K1 Ca PAM: inactive; M5 ag: inactive; CHRM5 PAM: inactive; M5 antag: inactive

How did O=C(NC1CCCC1)c1ccc2nc(-c3ccco3)c(-c3ccco3)nc2c1 do in these assays?
M1 ag parental: inactive; CHO-K1 Ca antag: 26; CHO-K1 Ca PAM: inactive; M5 ag: inactive; CHRM5 PAM: inactive; M5 antag: inactive

What do the screens show for `CC1=C(C(=O)N(C)C)CC(CC(=O)NCC2CCCCC2)C(=O)N1CCC1=CCCCC1` (stereo unspecified)?
M1 ag parental: inactive; CHO-K1 Ca antag: inactive; CHO-K1 Ca PAM: inactive; M5 ag: inactive; CHRM5 PAM: inactive; M5 antag: inactive

Results for COc1ccc(C(CNC(=O)C(C)(C)Oc2ccc(Cl)cc2)N2CCCC2)cc1 (stereo unspecified) ?
M1 ag parental: inactive; CHO-K1 Ca antag: inactive; CHO-K1 Ca PAM: inactive; M5 ag: inactive; CHRM5 PAM: inactive; M5 antag: inactive

What do the screens show for `O=C(OCc1nnc(-c2ccccc2)o1)c1ccc2ccccc2n1`?
M1 ag parental: inactive; CHO-K1 Ca antag: 30; CHO-K1 Ca PAM: inactive; M5 ag: inactive; CHRM5 PAM: inactive; M5 antag: inactive

What do the screens show for `CC(=O)Nc1ccc(C(=O)N/N=C/c2ccc(F)cc2)cc1`?
M1 ag parental: inactive; CHO-K1 Ca antag: inactive; CHO-K1 Ca PAM: inactive; M5 ag: inactive; CHRM5 PAM: inactive; M5 antag: inactive

What do the screens show for `O=C(Nc1ccc(OC(F)(F)F)cc1)C1CCCN(C(=O)c2ccc(Cl)cc2)C1` (stereo unspecified)?
M1 ag parental: 20.0; CHO-K1 Ca antag: inactive; CHO-K1 Ca PAM: inactive; M5 ag: inactive; CHRM5 PAM: inactive; M5 antag: inactive

What do the screens show for `CCCCOC(=O)Nc1ccc(C(=O)OCCC)cc1`?
M1 ag parental: inactive; CHO-K1 Ca antag: 24; CHO-K1 Ca PAM: inactive; M5 ag: inactive; CHRM5 PAM: inactive; M5 antag: inactive

Results for CC(OC(=O)CCN1C(=O)c2cccc([N+](=O)[O-])c2C1=O)C(=O)Nc1cc(Cl)cc(Cl)c1 (stereo unspecified) ?
M1 ag parental: inactive; CHO-K1 Ca antag: inactive; CHO-K1 Ca PAM: inactive; M5 ag: inactive; CHRM5 PAM: inactive; M5 antag: inactive

Results for Cc1nc2ccccc2n1S(=O)(=O)c1ccc(F)cc1 ?
M1 ag parental: inactive; CHO-K1 Ca antag: inactive; CHO-K1 Ca PAM: inactive; M5 ag: inactive; CHRM5 PAM: inactive; M5 antag: inactive

Results for OC(CN1CCN(c2ccccc2Cl)CC1)c1ccccc1 (stereo unspecified) ?
M1 ag parental: inactive; CHO-K1 Ca antag: inactive; CHO-K1 Ca PAM: inactive; M5 ag: inactive; CHRM5 PAM: inactive; M5 antag: inactive

What do the screens show for `C(=C\c1ccccc1)/CN1CCN(C(c2cc3ccccc3o2)c2nnnn2C2CCCC2)CC1` (stereo unspecified)?
M1 ag parental: inactive; CHO-K1 Ca antag: inactive; CHO-K1 Ca PAM: inactive; M5 ag: inactive; CHRM5 PAM: inactive; M5 antag: inactive

Results for NCCOc1ccc(C23CC4CC(CC(C4)C2)C3)cc1 ?
M1 ag parental: 16.7; CHO-K1 Ca antag: inactive; CHO-K1 Ca PAM: inactive; M5 ag: inactive; CHRM5 PAM: inactive; M5 antag: inactive

How did O=C1CC(N2CCN(Cc3ccc4c(c3)OCO4)CC2)C(=O)N1c1ccccc1 (stereo unspecified) do in these assays?
M1 ag parental: inactive; CHO-K1 Ca antag: inactive; CHO-K1 Ca PAM: inactive; M5 ag: inactive; CHRM5 PAM: inactive; M5 antag: inactive

What do the screens show for `O=C(Nc1nc(-c2cccs2)c(-c2cccs2)s1)C1CCCC1`?
M1 ag parental: inactive; CHO-K1 Ca antag: inactive; CHO-K1 Ca PAM: inactive; M5 ag: inactive; CHRM5 PAM: inactive; M5 antag: inactive

Results for COc1ccc(S(=O)(=O)N2CCN(c3ccccc3)CC2)cc1 ?
M1 ag parental: inactive; CHO-K1 Ca antag: inactive; CHO-K1 Ca PAM: inactive; M5 ag: inactive; CHRM5 PAM: inactive; M5 antag: 28.4

How did CC(O)[C@H]1CNC(=O)C(=O)N1CC(C)(C)C (stereo partly specified) do in these assays?
M1 ag parental: inactive; CHO-K1 Ca antag: inactive; CHO-K1 Ca PAM: inactive; M5 ag: inactive; CHRM5 PAM: inactive; M5 antag: inactive

What do the screens show for `S=c1sc(SCCOc2ccccc2)nn1-c1ccccc1`?
M1 ag parental: inactive; CHO-K1 Ca antag: inactive; CHO-K1 Ca PAM: inactive; M5 ag: inactive; CHRM5 PAM: inactive; M5 antag: inactive

Results for CC(C)C(=O)Nc1sc2c(c1-c1nc3ccccc3[nH]1)CCCC2 ?
M1 ag parental: inactive; CHO-K1 Ca antag: inactive; CHO-K1 Ca PAM: inactive; M5 ag: inactive; CHRM5 PAM: inactive; M5 antag: inactive
